Source: ChEMBL document CHEMBL2380254, “Optimization of tocotrienols as antiproliferative and antimigratory leads” (Eur J Med Chem, 2013)

What was measured:
Type in all cases: functional
[1] = test system: SR; experiment: Growth inhibition of human SR cells after 48 hrs by sulforhodamine B assay
Outline: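 Suspension leukemia line in RPMI 1640 with 5% FBS and 2 mM L-glutamine, NCI-60 five-dose format ([…]), 48 h at 37 °C. Settled cells were fixed with 80% TCA (final 16%), stained with SRB and read at 515 nm. GI50 is where 100×(T−T0)/(C−T0)=50, with T0 measured at dosing.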

[2] = test system: Malme-3M; experiment: Growth inhibition of human MALME-3M cells assessed as cell growth at 10 uM after 48 hrs by sulforhodamine B assay; conditions: read-out: Activity
Outline: (§1)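 Single-dose NCI-60 screen: adherent cells in RPMI 1640 with 5% FBS were exposed to 10 µM for 48 h at 37 °C after a 24 h preincubation. They were fixed in situ with cold TCA (10% final), stained with 0.4% SRB in 1% acetic acid, solubilized in 10 mM Tris base, and read at 515 nm. Percent growth was taken relative to time-zero and control plates.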

[3] = test system: SF-268; experiment: Growth inhibition of human SF268 cells assessed as cell growth at 10 uM after 48 hrs by sulforhodamine B assay; conditions: SF-268, 48 h, read-out: Activity; outline: as §1
[4] = test system: SF-268; experiment: Growth inhibition of human SF268 cells after 48 hrs by sulforhodamine B assay; conditions: SF-268, 48 h
Outline: (§2)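 NCI-60 panel cells grown in RPMI 1640 with 5% FBS and 2 mM L-glutamine, seeded at 5000–40,000 cells/well and preincubated 24 h. Five 10-fold dilutions (0.001–100 µM) from DMSO stocks were added for 48 h at 37 °C. Adherent cells were fixed with cold TCA (10% final) for 60 min at 4 °C, stained with 0.4% SRB, and read at 515 nm. GI50 was set where 100×(T−T0)/(C−T0)=50.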

[5] = test system: OVCAR-3; experiment: Growth inhibition of human OVCAR3 cells after 48 hrs by sulforhodamine B assay; conditions: OVCAR-3, 48 h; outline: as §2
[6] = test system: IGROV-1; experiment: Growth inhibition of human IGROV1 cells assessed as cell growth at 10 uM after 48 hrs by sulforhodamine B assay; conditions: IGROV-1, 48 h, read-out: Activity
Outline: (§3)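 NCI-60 single-dose screen at 10 µM: cells in RPMI 1640 with 5% FBS, preincubated 24 h, then exposed 48 h at 37 °C. TCA fixation (16% final for suspension cells), SRB staining, absorbance 515 nm. Percent growth relative to time-zero and untreated control plates; negative values indicate cell kill.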

[7] = test system: COLO 205; experiment: Growth inhibition of human COLO205 cells assessed as cell growth at 10 uM after 48 hrs by sulforhodamine B assay; conditions: COLO 205, 48 h, read-out: Activity; outline: as §3
[8] = test system: IGROV-1; experiment: Growth inhibition of human IGROV1 cells after 48 hrs by sulforhodamine B assay; conditions: IGROV-1, 48 h
Outline: (§4)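 NCI-60 screen: cells in RPMI 1640 with 5% FBS and 2 mM glutamine, 5000–40,000 cells/well, preincubated 24 h. Five concentrations (10-fold dilutions; 100 to 0.001 µM) applied for 48 h at 37 °C. TCA fixation, SRB stain, absorbance at 515 nm. Time-zero plates included; GI50 where 100×(T−T0)/(C−T0)=50.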

[9] = test system: TK-10; experiment: Growth inhibition of human TK10 cells after 48 hrs by sulforhodamine B assay; conditions: TK-10, 48 h
Outline: (§5)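 NCI-60 five-dose screen. Cells were grown in RPMI 1640 with 5% FBS and 2 mM L-glutamine, plated at 5000–40,000 cells/well and incubated 24 h before dosing, with T0 plates TCA-fixed. DMSO stocks were diluted to doses of […] and exposed 48 h at 37 °C, 5% CO2. Cells were fixed with cold TCA (final 10%, 60 min, 4 °C), stained with 0.4% SRB in 1% acetic acid for 10 min, solubilized in 10 mM trizma base and read at 515 nm. GI50 is where 100×(T−T0)/(C−T0)=50.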

[10] = test system: A549; experiment: Growth inhibition of human A549/ATCC cells assessed as cell growth at 10 uM after 48 hrs by sulforhodamine B assay; conditions: A549, 48 h, read-out: Activity; outline: as §3
[11] = test system: NCI-H322M; experiment: Growth inhibition of human NCI-H322M cells after 48 hrs by sulforhodamine B assay; outline: as §2
[12] = test system: HCT-116; experiment: Growth inhibition of human HCT116 cells after 48 hrs by sulforhodamine B assay; conditions: HCT-116, 48 h; outline: as §4
[13] = test system: SK-OV-3; experiment: Growth inhibition of human SKOV3 cells assessed as cell growth at 10 uM after 48 hrs by sulforhodamine B assay; conditions: SK-OV-3, 48 h, read-out: Activity
Outline: (§6)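 Single-dose NCI-60 test at 10 µM. Cells were grown in RPMI 1640 with 5% FBS and 2 mM L-glutamine, preincubated 24 h, with T0 plates TCA-fixed. Exposure was 48 h at 37 °C, 5% CO2. Cells were fixed with cold TCA (final 10%, 4 °C, 60 min), stained with SRB and read at 515 nm. Percent growth was taken relative to T0 and untreated control; negative values denote cell kill.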

[14] = test system: UACC-257; experiment: Growth inhibition of human UACC257 cells assessed as cell growth at 10 uM after 48 hrs by sulforhodamine B assay; conditions: UACC-257, 48 h, read-out: Activity; outline: as §6
[15] = test system: A498; experiment: Growth inhibition of human A498 cells after 48 hrs by sulforhodamine B assay; conditions: A498, 48 h; outline: as §4
[16] = Growth inhibition of human EKVX cells assessed as cell growth at 10 uM after 48 hrs by sulforhodamine B assay; conditions: read-out: Activity; outline: as §3
[17] = test system: MOLT-4; experiment: Growth inhibition of human MOLT4 cells after 48 hrs by sulforhodamine B assay; conditions: MOLT-4, 48 h
Outline: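 NCI-60 suspension lines in RPMI 1640 with 5% FBS and 2 mM L-glutamine, preincubated 24 h. A five-concentration 10-fold series (0.001–100 µM) was given for 48 h at 37 °C. Settled cells were fixed with 80% TCA (16% final), stained with SRB, and read at 515 nm. GI50 was taken where 100×(T−T0)/(C−T0)=50, with T0 plates fixed at drug addition.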

[18] = test system: NCI-H522; experiment: Growth inhibition of human NCI-H522 cells after 48 hrs by sulforhodamine B assay; conditions: NCI-H522, 48 h; outline: as §2
[19] = test system: 786-0; experiment: Growth inhibition of human 786-0 cells assessed as cell growth at 10 uM after 48 hrs by sulforhodamine B assay; conditions: 786-0, 48 h, read-out: Activity; outline: as §3
[20] = test system: KM12; experiment: Growth inhibition of human KM12 cells assessed as cell growth at 10 uM after 48 hrs by sulforhodamine B assay; conditions: KM12, 48 h, read-out: Activity; outline: as §3
[21] = test system: UACC-257; experiment: Growth inhibition of human UACC257 cells after 48 hrs by sulforhodamine B assay; conditions: UACC-257, 48 h; outline: as §5
[22] = test system: MDA-MB-231; experiment: Growth inhibition of human MDA-MB-231 cells after 48 hrs by sulforhodamine B assay; conditions: MDA-MB-231, 48 h; outline: as §2
[23] = test system: BT-549; experiment: Growth inhibition of human BT549 cells assessed as cell growth at 10 uM after 48 hrs by sulforhodamine B assay; conditions: BT-549, 48 h, read-out: Activity; outline: as §3

| Structure (SMILES) | GI50 [1] | growth at 10 µM [2] | growth at 10 µM [3] | GI50 [4] | GI50 [5] | growth at 10 µM [6] | growth at 10 µM [7] | GI50 [8] | GI50 [9] | growth at 10 µM [10] | GI50 [11] | GI50 [12] | growth at 10 µM [13] | growth at 10 µM [14] | GI50 [15] | GI50 [17] | GI50 [18] | growth at 10 µM [19] | growth at 10 µM [20] | GI50 [21] | other results |
| --- | --- | --- | --- | --- | --- | --- | --- | --- | --- | --- | --- | --- | --- | --- | --- | --- | --- | --- | --- | --- | --- |
| CC(C)=CCC/C(C)=C/CC/C(C)=C/CC[C@]1(C)CCc2c3c(c(C)c(C)c2O1)OCN(CCCCCO)C3 | 4000 nM | 106% | 75.9% | 7130 nM | 6710 nM | 63.7% | 68.7% | 6180 nM | 5980 nM | 80.3% | 6350 nM | 5250 nM | 101% | 110% | 5760 nM | 5870 nM | 7080 nM | 90.2% | 29.3% | 6970 nM | growth at 10 µM [16]: 90.6%; GI50 [22]: 5870 nM; growth at 10 µM [23]: 114% |
| CC(C)=CCC/C(C)=C/CC/C(C)=C/CC[C@]1(C)CCc2c3c(cc(C)c2O1)OCN(CCc1ccc(O)cc1)C3 | 1370 nM | 95.8% | 18.2% | 6170 nM | 3560 nM | 0.45% | -69.9% | 4340 nM | 5560 nM | 76.6% | 6200 nM | 3880 nM | 69.1% | 105% | 6210 nM | 2420 nM | 5320 nM | 69% | -19.4% | 7330 nM | growth at 10 µM [16]: 90.7%; GI50 [22]: 4650 nM; growth at 10 µM [23]: 105% |
| CC(C)=CCC/C(C)=C/CC/C(C)=C/CC[C@]1(C)CCc2c3c(cc(C)c2O1)OCN(C1CCN(Cc2ccccc2)CC1)C3 | 217 nM | 122% | 12.9% | 1670 nM | 1390 nM | -48.5% | -36.5% | 1560 nM | 1710 nM | 49.6% | 1850 nM | 576 nM | 109% | 93% | 1310 nM | 237 nM | 1810 nM | 24.1% | -44% | 2240 nM | growth at 10 µM [16]: 78%; GI50 [22]: 1630 nM; growth at 10 µM [23]: 109% |
| CC(C)=CCC/C(C)=C/CC/C(C)=C/CC[C@]1(C)CCc2c3c(c(C)c(C)c2O1)OCN(CCCCCCO)C3 | 2700 nM | 85.7% | 26% | 2810 nM | 2820 nM | -23.6% | 31.8% | 2690 nM | 3010 nM | 38.9% | 2710 nM | 2870 nM | 13.4% | 104% | 2590 nM | 2920 nM | 3450 nM | 33.7% | 7.87% | 3450 nM | GI50 [22]: 2750 nM; growth at 10 µM [23]: 119% |
| CC(C)=CCC/C(C)=C/CC/C(C)=C/CC[C@]1(C)CCc2c3c(c(C)c(C)c2O1)OCN(CCCCCCCCO)C3 | 2650 nM | 71.7% | 54.9% | 2780 nM | 2790 nM | -53.1% | 14.9% | 2880 nM | 3410 nM | 20.2% | 2700 nM | 2950 nM | 52.9% | 119% | 2320 nM | 3260 nM | 2910 nM | 59.8% | 15.7% | 2960 nM | GI50 [22]: 2890 nM; growth at 10 µM [23]: 109% |
| CC(C)=CCC/C(C)=C/CC/C(C)=C/CC[C@]1(C)CCc2c3c(cc(C)c2O1)OCN(CCCO)C3 | 1040 nM | 110% | -78.5% | 2040 nM | 2110 nM | -6.58% | -92.5% | 1810 nM | 2060 nM | -35.9% | 1870 nM | 1790 nM | 88.3% | 64.2% | 1460 nM | 1920 nM | 1790 nM | 16.6% | -77.4% | 1790 nM | growth at 10 µM [16]: 82.7%; GI50 [22]: 1630 nM; growth at 10 µM [23]: 92% |
| CC(C)=CCC/C(C)=C/CC/C(C)=C/CC[C@]1(C)CCc2c3c(cc(C)c2O1)OCN(CCCCCCCCO)C3 | 785 nM | -56.5% | -83.1% | 4140 nM | 811 nM | -79.9% | -94.5% | 1340 nM | 4640 nM | -85.3% | 5130 nM | 597 nM | -56.9% | 99% | 4710 nM | 996 nM | 3750 nM | -95.3% | -88.1% | 656 nM | growth at 10 µM [16]: -53.4%; GI50 [22]: 1100 nM |
| CC(C)=CCC/C(C)=C/CC/C(C)=C/CC[C@]1(C)CCc2c3c(cc(C)c2O1)OCN(CCCCCCO)C3 | 670 nM | -50.2% | -80.2% | 1180 nM | 702 nM | -73.7% | -79.6% | 1280 nM | 2540 nM | -34.7% | 3750 nM | 659 nM | -37.2% | 90.5% | 4880 nM | 835 nM | 4370 nM | -98% | -79.1% | 620 nM | GI50 [22]: 782 nM; growth at 10 µM [23]: 41.6% |
